Results: paper PMC5421626 (Japanese Journal of Clinical Oncology, 2017)
Where two headings read alike, the source gives them in different places. Where a SMILES comes first, the peptide text is derived from it. [ ]: non-standard residue; d: D form. The star is where a group is joined. dPhe(4-NHCONH2) = NC(=O)Nc1ccc(C[C@@H](N)C(=O)O)cc1; Dihydroorotyl(S) = O=C1C[C@@H](C(=O)*)NC(=O)N1; dPhe(4-Cl) = N[C@H](Cc1ccc(Cl)cc1)C(=O)O; Phe(4-NH2) = Nc1ccc(C[C@H](N)C(=O)O)cc1; d2Nal = N[C@H](Cc1ccc2ccccc2c1)C(=O)O; Lys(iPr) = CC(C)NCCCC[C@H](N)C(=O)O; d3Pal = N[C@H](Cc1cccnc1)C(=O)O

Experiments:
serum testosterone [1] = assay: Serum testosterone suppression; type: in vivo, human (Japanese patients with prostate cancer); details: completers–FAS
[2] = test system: serum prostate-specific antigen (PSA); assay: Serum PSA response and PSA failure, Phase II 3-month degarelix study; type: in vivo, human (Japanese patients with prostate cancer); details: FAS; for median percent change in serum PSA level from baseline to Day 364: range −99.9%
Method in brief: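 Randomised 1:1 by minimisation, patients got a subcutaneous 240 mg initial dose, then from Day 28 360 or 480 mg (60 mg/ml) every 84 days for four doses. In the full analysis set, percent change in serum PSA from baseline was calculated at Days 28 and 364. PSA failure (relapse) over Days 0–364 was given as a proportion with two-sided 95% CI, and cumulative incidence by Kaplan–Meier.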

Safety assessment = type: in vivo, human (Japanese patients with prostate cancer); details: for incidence of serious AEs / incidence of ADRs / overall incidence of AEs: SAF
Method in brief: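 The safety set covered all dosed patients, given a subcutaneous 240 mg initial dose, then 360 or 480 mg maintenance every 84 days for 12 months. Recorded were AEs, serious AEs and ADRs (including injection-site reactions), with AEs graded by NCI-CTCAE v4.0, plus biochemistry, hematology, urinalysis, vital signs and 12-lead ECG. Frequencies were tabulated by MedDRA System Organ Class and Preferred Term.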

[3] = Plasma pharmacokinetics of degarelix; type: in vivo, human (Japanese patients with prostate cancer); details: for GMR (95% CI) of Ctrough values between Days 28 and 364: human plasma, LC-MS/MS, geometric mean ratio, PKAS; for Cmax / Tmax: male, human, plasma, sc
Method in brief: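 Patients got a subcutaneous 240 mg (40 mg/ml) initial dose, then 360 or 480 mg (60 mg/ml) every 84 days from Day 28, for four doses. Plasma was sampled every 28 days and assayed by validated LC-MS/MS (LOQ 0.5 ng/ml). Ctrough was taken on Days 28, 112, 196, 280 and 364, and GMRs with 95% CIs were compared. In a subset, samples 3 and 7 days after Day 28 gave Cmax and Tmax. Analysis set: PKAS.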

serum testosterone [4] = details: Study CS18, 3-month regimen, cited from earlier work
serum testosterone [5] = details: Study CL-0003, 1-month regimen, cited from earlier work
serum PSA = details: Study CL-0003, 1-month regimen, cited from earlier work

For `CC(=O)N[C@H](Cc1ccc2ccccc2c1)C(=O)N[C@H](Cc1ccc(Cl)cc1)C(=O)N[C@H](Cc1cccnc1)C(=O)N[C@@H](CO)C(=O)N[C@@H](Cc1ccc(NC(=O)[C@@H]2CC(=O)NC(=O)N2)cc1)C(=O)N[C@H](Cc1ccc(NC(N)=O)cc1)C(=O)N[C@@H](CC(C)C)C(=O)N[C@@H](CCCCNC(C)C)C(=O)N1CCC[C@H]1C(=O)N[C@H](C)C(N)=O` [degarelix] (Ac-[d2Nal][dPhe(4-Cl)][d3Pal]S[Phe(4-NH2)](Dihydroorotyl(S))[dPhe(4-NHCONH2)]L[Lys(iPr)]P[dA]-NH2), the “proportion of patients with a serum testosterone level ≤0.5 ng/ml from Days 28 to 364” value (serum testosterone [1]; 360 mg group, 95% CI 76.85–94.45%) was 87.50%, the “proportion of patients with a serum testosterone level ≤0.5 ng/ml from Days 28 to 364” value (serum testosterone [1]; 480 mg group, 95% CI 89.92–99.65%) was 97.10% and the “median percent change in serum PSA level from baseline to Day 28” value ([2]; 360 mg group (after 240 mg initial dose)) was −70.4%. The “proportion of patients with PSA failure (serum PSA relapse) from baseline to Day 364” value ([2]; 360 mg group) was 2.7%, the “median percent change in serum PSA level from baseline to Day 364” value ([2]; 360 mg group, −51.3%) was −95.05% and the “median percent change in serum PSA level from baseline to Day 28” value ([2]; 480 mg group (after 240 mg initial dose)) was −79.9%. For the same compound, the “proportion of patients with PSA failure (serum PSA relapse) from baseline to Day 364” value ([2]; 480 mg group) was 1.3%, the “median percent change in serum PSA level from baseline to Day 364” value ([2]; 480 mg group, −44.0%) was −96.43% and the “patients with AEs related to injection site reactions” value (Safety assessment; 360 mg group) was 50.0%. For the same compound, the “incidence of serious AEs” value (Safety assessment; 360 mg group, 13/76) was 17.1%, the “incidence of ADRs” value (Safety assessment; 360 mg group, 68/76) was 89.5% and the “overall incidence of AEs” value (Safety assessment; 360 mg group, 72/76) was 94.7%. For the same compound, the “deaths (patients)” value (Safety assessment; 360 mg group, suicide after initial dose, before maintenance dose) was “One”, the “patients with AEs related to injection site reactions” value (Safety assessment; 480 mg group) was 60.5% and the “patients with marked increase (≥480 ms) in QTcF on Day 364” value (Safety assessment; 480 mg group, 12-lead electrocardiogram) was “one”. For the same compound, the “incidence of serious AEs” value (Safety assessment; 480 mg group, 7/76) was 9.2%, the “incidence of ADRs” value (Safety assessment; 480 mg group, 71/76) was 93.4% and the “overall incidence of AEs” value (Safety assessment; 480 mg group, 73/76) was 96.1%. The “patients who discontinued the treatment because of injection site reactions” value (Safety assessment; both groups) was “no patient”, the “severity of injection site reactions” value (Safety assessment; both groups, NCI-CTCAE v4.0) was “mild or moderate (Grade 1 or 2)” and the “GMR (95% CI) of Ctrough values between Days 28 and 364” value ([3]; 360 mg group) was 1.258 (1.114–1.421). The “GMR (95% CI) of Ctrough values between Days 28 and 364” value ([3]; 480 mg group) was 1.752 (1.589–1.932), the “steady state of plasma concentration” value ([3]; both dose groups (360 and 480 mg every 84 days)) was “did not achieve steady state by Day 364” and the Cmax ([3]; 360 mg) was 74.7 ± 30 ng/mL. For the same compound, the Tmax ([3]; 360 mg) was 71.3 h, the Cmax ([3]; 480 mg) was 98.5 ± 31.7 ng/mL and the Tmax ([3]; 480 mg) was 70.8 h. For the same compound, the “cumulative probability of serum testosterone ≤0.5 ng/ml” value (shortened to “cumulative probability”) (serum testosterone [4]; 360 mg group) was 89.0%, the “cumulative probability” value (serum testosterone [4]; 480 mg group) was 93.3% and the “cumulative probability” value (serum testosterone [5]; 80 mg maintenance-dose group) was 94.5%. The “cumulative probability” value (serum testosterone [5]; 160 mg maintenance-dose group) was 95.2%, the “percent change in PSA at Day 28” value (serum PSA; 80 mg maintenance-dose group) was “–80.14%” and the “percent change in PSA at Day 28” value (serum PSA; 160 mg maintenance-dose group) was “–79.52%”.
